{
  "source": "paper PMC3475189",
  "about": "(Environmental science & technology, 2012)",
  "key": {"[1]": {"assay": "Tissue levels of PCB 95 and OH-PCB metabolites by GC-ECD", "assay_type": "in vivo, female C57Bl/6 mice", "conditions": "for levels in adipose and brain samples: detection limits 11 to 16 ng/g tissue; for concentration at 24 h: female, C57Bl/6, mouse, brain"}, "[2]": {"assay": "Enantiomeric fractions in tissues by enantioselective GC", "assay_type": "in vivo, female C57Bl/6 mice", "how_it_was_run": "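Extracts of blood, brain, liver and adipose came from mice given 0.1, 1.0 or 6.0 mg/kg/day orally in peanut butter for 39 days and sacrificed 24 h after the last dose. Enantioselective GC-ECD used Chirasil Dex, BGB-172 or ChiralDex B-DM columns: 35 to 140 °C held 420 min, then 200 °C; injector and detector 250 °C; helium 3 mL/min. EF = A1/(A1+A2), E1 being the first-eluting atropisomer; mean ± SD.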"}, "[3]": {"conditions": "cited from earlier work"}, "CYP2B10 mRNA": {"test_system": "CYP2B10 mRNA", "assay": "Hepatic CYP2B10 mRNA level by qPCR", "assay_type": "in vivo, female C57Bl/6 mice", "conditions": "liver, low dose 0.1 mg/kg b.w./day, 39 days oral"}, "CYP3A11 mRNA": {"test_system": "CYP3A11 mRNA", "assay": "Hepatic CYP3A11 mRNA level by qPCR", "assay_type": "in vivo, female C57Bl/6 mice", "conditions": "liver, high dose 6 mg/kg b.w./day, 39 days oral"}, "General toxicity": {"assay": "General toxicity", "assay_type": "in vivo, female C57Bl/6 mice", "conditions": "0.1, 1 or 6 mg/kg b.w./day oral for 39 days, any dose level", "how_it_was_run": "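Seven-week-old female C57Bl/6 mice, housed singly on a 12 h reverse light cycle, were acclimated 7 days. They then took the test compound in peanut butter daily at 0.1, 1.0 or 6.0 mg/kg/day for 39 days, with the amount adjusted to daily body weight; vehicle controls received peanut butter only. Body weights were recorded daily and analysed by two-way repeated measures ANOVA.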"}, "CYP1A2 mRNA": {"test_system": "CYP1A2 mRNA", "assay": "Hepatic CYP1A2 mRNA level by qPCR", "assay_type": "in vivo, female C57Bl/6 mice", "conditions": "liver, 39 days oral"}, "CYP2S1 mRNA": {"test_system": "CYP2S1 mRNA", "assay": "Hepatic CYP2S1 mRNA level by qPCR", "assay_type": "in vivo, female C57Bl/6 mice", "conditions": "liver, all doses, 39 days oral"}, "[4]": {"test_system": "P450 mRNA (CYP1A2, CYP3A11, CYP2B10, CYP2S1)", "assay": "Brain P450 mRNA levels by qPCR", "assay_type": "in vivo, female C57Bl/6 mice", "conditions": "39 days oral"}},
  "data": [
    {"smiles": "COc1c(Cl)c(Cl)c(-c2cc(Cl)ccc2Cl)c(Cl)c1OC", "note": "[4,5-95, 4,5-dimethoxy-2,2′,3,5′,6-pentachlorobiphenyl]", "values": [
      {"measurement": "levels in adipose and brain samples", "setting": "[1]", "value": "below their respective detection limits"}
    ]},
    {"smiles": "Oc1cc(Cl)c(Cl)c(-c2cc(Cl)ccc2Cl)c1Cl", "note": "[5-95, 2,2′,3,5′,6-pentachlorobiphenyl-5-ol]", "values": [
      {"measurement": "levels in adipose and brain samples", "setting": "[1]", "value": "below their respective detection limits"},
      {"measurement": "enriched atropisomer", "setting": "[2]; liver, high dose treatment group", "value": "E1-5-95 was enriched"},
      {"measurement": "enantiomeric enrichment", "setting": "[2]; liver, medium dose treatment group", "value": "no consistent enantiomeric enrichment"}
    ]},
    {"smiles": "Oc1c(Cl)cc(-c2ccc(Cl)c(Cl)c2)c(Cl)c1Cl", "note": "[4-107, 2,3,3′,4′,5-pentachlorobiphenyl-4-ol]", "values": [
      {"measurement": "level in fetal brains", "setting": "[3]; fetal brain after oral administration of 4-107 to pregnant Wistar rats", "value": "~ 1 μg/g tissue"},
      {"measurement": "level in post-weanling rats", "setting": "[3]; post-weanling rats", "value": "below detection"}
    ]},
    {"smiles": "Oc1cc(Cl)c(-c2cc(Cl)ccc2Cl)c(Cl)c1Cl", "note": "[4-95, 2,2′,3,5′,6-pentachlorobiphenyl-4-ol]", "values": [
      {"measurement": "levels in adipose and brain samples", "setting": "[1]", "value": "below their respective detection limits"},
      {"measurement": "level in liver", "setting": "[1]; liver, low dose treatment group", "value": "below the detection limit"}
    ]},
    {"smiles": "Clc1ccc(Cl)c(-c2c(Cl)ccc(Cl)c2Cl)c1", "note": "[PCB 95, 2,2′,3,5′,6-pentachlorobiphenyl]", "values": [
      {"measurement": "concentration at 24 h", "setting": "[1]; oral, 6 mg/kg/day", "value": 360, "unit": "ng/g"},
      {"measurement": "concentration at 24 h", "setting": "[1]; po", "value": "37 to 360", "unit": "ng/g"},
      {"measurement": "increase in adipose levels of PCB 95", "setting": "[1]; low to medium dose (10-fold increase in dose)", "value": 10, "unit": "fold"},
      {"measurement": "CYP2B10 mRNA levels compared to control", "setting": "CYP2B10 mRNA", "value": "no change"},
      {"measurement": "hepatic CYP3A11 levels compared to control", "setting": "CYP3A11 mRNA", "value": "no change"},
      {"measurement": "effect on final body weight, growth rate or other signs of general toxicity", "setting": "General toxicity", "value": "no effect"},
      {"measurement": "CYP1A2 transcript levels relative to control", "setting": "CYP1A2 mRNA; high dose 6 mg/kg b.w./day", "value": "not changed"},
      {"measurement": "induction of CYP1A2 mRNA compared to control", "setting": "CYP1A2 mRNA; low dose 0.1 mg/kg b.w./day", "value": 1.9, "unit": "fold"},
      {"measurement": "hepatic CYP2S1 mRNA levels", "setting": "CYP2S1 mRNA", "value": "not affected"},
      {"measurement": "average EF value across treatment groups", "setting": "[2]; adipose, EF = A1/(A1+A2)", "value": "≈ 0.19"},
      {"measurement": "enriched atropisomer", "setting": "[2]; blood, brain, liver and adipose, all three treatment groups", "value": "E2-PCB 95 was enriched"},
      {"measurement": "average EF across treatment groups", "setting": "[2]; liver and blood, EF = A1/(A1+A2)", "value": "approximately 0.10"},
      {"measurement": "brain P450 mRNA levels", "setting": "[4]", "value": "not affected"}
    ]},
    {"smiles": "COc1c(Cl)cc(Cl)c(-c2cc(Cl)ccc2Cl)c1Cl", "note": "[3-103, 3 Methoxy 2,2′,4,5′,6-pentachlorobiphenyl]", "values": [
      {"measurement": "levels in adipose and brain samples", "setting": "[1]", "value": "below their respective detection limits"}
    ]}
  ]
}
